Key:
MCF7 [1] = assay: Effect on the MCF-7 cell growth at 10e-6 M; type: functional, Homo sapiens
Outline: (§1)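 MCF-7 cells seeded at 5000 cells/mL; compounds added after 24 h, final 10^-8, 10^-7 and 10^-6 M, alone or with 10^-8 M estradiol. After 5 days of culture, monolayer fixed in 90% ethanol and stained with hematoxylin; absorbance read at 540 nm as a measure of cell number. Mean of four separate cultures, expressed as percentage of control.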

MCF7 [2] = assay: Effect on the MCF-7 cell proliferation at 10e-7 M; type: functional, Homo sapiens; outline: as §1
MCF7 [3] = assay: Effect on the MCF-7 cell proliferation at 10e-8 M; type: functional, Homo sapiens; outline: as §1
[4] = target: Estrogen receptor (Homo sapiens) (UniProt Q92731+P03372); assay: Relative binding affinity for estrogen receptor of MCF-7 cells; type: cell-based; settings: MCF7
Outline: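 Whole MCF-7 cells incubated 50 min at 37 °C with 10^-9 M [3H]estradiol, without or with test compound or unlabeled estradiol reference (10^-10 to 10^-6 M). Bound material extracted with EtOH and receptor-bound [3H]estradiol measured. RBA calculated as in the calf uterine cytosol competition assay.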

Relative binding affinity [4]	Structure (SMILES)	Activity (MCF7 [1])	Activity (MCF7 [2])	Activity (MCF7 [3])
	CC/C(=C(/c1ccccc1)c1ccc(O)cc1)c1ccccc1.C[C@]12CC[C@@H]3c4ccc(O)cc4CC[C@H]3[C@@H]1CC[C@H]2O	0.41	0.607	0.696
	CC/C(=C(\c1ccccc1)c1ccc(O)cc1)c1ccccc1.C[C@]12CC[C@@H]3c4ccc(O)cc4CC[C@H]3[C@@H]1CC[C@@H]2O	0.108	0.138	0.229
	CC/C(=C(/c1ccccc1)c1ccc(O)cc1)c1ccccc1	0.428	0.486	0.557
0.04	CC[C@H](c1ccccc1)[C@@H](c1ccccc1)c1ccc(OCCN(C)C)cc1			
0.02	CC[C@@H](c1ccccc1)[C@H](c1ccccc1)c1ccc(OCCN(C)C)cc1			
	CC/C(=C(\c1ccccc1)c1ccc(O)cc1)c1ccccc1	0.131	0.12	0.121
